Test results published in ChEMBL document CHEMBL1151751, “Bisphosphonate inhibition of a Plasmodium farnesyl diphosphate synthase and a general method for predicting cell-based activity from enzyme data” (J Med Chem, 2008).

Key:
Plasmodium falciparum = experiment: Growth inhibition of Plasmodium falciparum; assay type: functional, organism-based
[1] = Inhibition of Plasmodium vivax FPPS expressed in Escherichia coli BL21 by spectrophotometric assay
Outline: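 Recombinant enzyme from lysed cells (lysozyme, nuclease, protease inhibitors), purified on Ni-NTA resin. The GPP + IPP condensation was followed at room temperature by a continuous spectrophotometric phosphate-release assay in 25 mM Hepes, 2.5 mM MgCl₂, pH 7.4. Inhibitors were preincubated with enzyme for 30 min at room temperature. IC50 was obtained by fitting the dose–response curve.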

Plasmodium berghei = experiment: Antiparasitic activity against Plasmodium berghei ANKA infected BALB/c mice (Mus musculus) as reduced parasitaemia; assay type: functional; design: scale not given: the % may be the effect or the level left

Structure (SMILES)	IC50 (Plasmodium falciparum; read-out: IC50) [µM]	IC50 (Plasmodium falciparum; read-out: pIC50 (converted)) [µM]	IC50 [1] [µM]	pIC50 [1]	Activity (Plasmodium berghei) [%]
O=P(O)(O)C(Nc1nccs1)P(=O)(O)O	120	126	0.71	6.1	
Cc1cccc(CC(O)(P(=O)(O)O)P(=O)(O)O)c1	23	25.1	2.3	5.6	
O=P(O)(O)C(O)(Cc1cccc(Cl)c1)P(=O)(O)O	4.3	3.98	0.63	6.2	
O=P(O)(O)C(O)(Cc1cccc(C(F)(F)F)c1)P(=O)(O)O	3.8	3.98	0.68	6.2	
O=P(O)(O)C(O)(Cc1cccc(F)c1)P(=O)(O)O	6.4	6.31	0.63	6.2	
Cc1ccc(C)c(COc2ccc(C)nc2NC(P(=O)(O)O)P(=O)(O)O)c1	200	200	98	4	
O=P(O)(O)C(CNc1ccccn1)P(=O)(O)O	28	25.1	0.82	6.1	
CN(CCc1ccccc1)CCC(O)(P(=O)(O)O)P(=O)(O)O		31.6	0.4	6.4	
O=P(O)(O)C(O)(Cc1cccc(Br)c1)P(=O)(O)O	22	20	0.88	6.1	
CN(Cc1ccccc1)C(P(=O)(O)O)P(=O)(O)O	180	200	0.87	6.1	
O=P(O)(O)C(O)(Cc1ccccn1)P(=O)(O)O	220	200	0.9	6	
CCCC(O)(P(=O)(O)O)P(=O)(O)O		126	0.78	6.1	
CCCCCCCCCC(O)(P(=O)(O)O)P(=O)(O)O			0.71	6.1	80
CN(CCCc1ccccc1)CCC(O)(P(=O)(O)O)P(=O)(O)O		25.1	0.45	6.3	
O=P(O)(O)C(Nc1ccc(Cl)cn1)P(=O)(O)O		10			
CCCCCCC(O)(P(=O)(O)O)P(=O)(O)O	1.4	1.26	0.63	6.2	
O=P(O)(O)C(O)(CSc1ccncc1)P(=O)(O)O			1.2	5.9	
CCCCCCCCCCCCCC(O)(P(=O)(O)O)P(=O)(O)O		2	4.1	5.4	
CN(CCCCc1ccccc1)CCC(O)(P(=O)(O)O)P(=O)(O)O		3.16			
O=P(O)(O)C(O)(Cc1ccccc1)P(=O)(O)O	11	10			
O=P([O-])(O)C(O)(CC1=[n+]2ccccc2=NC1)P(=O)(O)O (stereo not given)	90	100			
CCCCCCCCCNC(P(=O)(O)O)P(=O)(O)O [(NONYLAMINO)METHYLENEDIPHOSPHONIC ACID]		100	5.2	5.3	80
CCCCCCCCNC(P(=O)(O)O)P(=O)(O)O [(OCTYLAMINO)METHYLENEDIPHOSPHONIC ACID]	12	12.6	0.49	6.3	
CCCCCN(C)CCC(O)(P(=O)(O)O)P(=O)(O)O [IBANDRONIC ACID]	74	79.4	0.92	6	
O=P(O)(O)C(O)(Cn1ccnc1)P(=O)(O)O [ZOLEDRONIC ACID]		158			
